A short description of series [1]: Aqueous solubility, shake flask method in water. The settings on record: for solubility at 24 h: water, 25 °C, thermodynamic from solid. The series is classed as physicochemical. Put shortly: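 Excess solid test compound was added to 0.5 mL water pre-equilibrated at 25 °C and shaken in a water bath at 25 ± 0.5 °C and 75 rpm for 24 h. Aliquots were centrifuged, and the supernatant was filtered and assayed for drug content. Analysis was by HPLC on a C18 column with 15 mM phosphate (pH 2.5)/1% acetonitrile and fluorescence detection (ex 270, em 380). Runs were in duplicate.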

Series [2] in a line: Stability in ocular tissue homogenates: iris-ciliary body. The settings on record: rabbit, iris-ciliary body homogenate supernatant, pH 7.4. The series is classed as in vitro ADME.
Series [3] is described as follows: Hydrolysis in DPBS transport media. The series is classed as physicochemical. The following applies: pH 7.4.
The nature of series [4]: Stability in vitreous humor. The settings on record: for Apparent first order rate constant (k*): Vitreous Humor used as such, 37 °C, overall observed degradation; for half-life at 10 μg/mL: rabbit, vitreous humor (used as such). Type of series: in vitro ADME, rabbit.
The nature of series [5]: Stability in ocular tissue homogenates: cornea. The series is classed as in vitro ADME. The following applies: rabbit, corneal homogenate supernatant, pH 7.4.
Series [6] in a line: Stability in ocular tissue homogenates: retina/choroid. Type of series: in vitro ADME. The following applies: rabbit, retina/choroid homogenate supernatant, pH 7.4.
The target of series [7] is T1, amino acid transporter B^0,+ (Oryctolagus cuniculus, UniProt G1T8K9).
T1 sequence (G1T8K9 1-637): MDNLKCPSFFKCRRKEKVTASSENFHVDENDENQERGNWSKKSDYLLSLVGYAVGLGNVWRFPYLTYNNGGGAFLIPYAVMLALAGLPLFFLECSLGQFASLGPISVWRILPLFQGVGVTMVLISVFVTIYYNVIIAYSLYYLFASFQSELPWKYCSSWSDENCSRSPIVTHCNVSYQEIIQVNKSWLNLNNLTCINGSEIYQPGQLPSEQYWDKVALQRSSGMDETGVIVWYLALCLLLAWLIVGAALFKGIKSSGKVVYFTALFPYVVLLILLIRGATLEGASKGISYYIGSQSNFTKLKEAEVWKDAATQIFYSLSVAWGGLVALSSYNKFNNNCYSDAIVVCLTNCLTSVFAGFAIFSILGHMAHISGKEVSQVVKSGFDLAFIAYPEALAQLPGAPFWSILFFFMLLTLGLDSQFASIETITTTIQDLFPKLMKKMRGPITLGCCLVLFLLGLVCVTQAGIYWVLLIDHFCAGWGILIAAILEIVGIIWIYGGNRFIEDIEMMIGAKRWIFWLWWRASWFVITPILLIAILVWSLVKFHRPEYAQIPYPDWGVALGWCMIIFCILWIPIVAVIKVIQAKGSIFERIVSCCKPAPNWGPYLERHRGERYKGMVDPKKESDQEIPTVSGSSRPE
Kind of series: Transcorneal transport mechanism studies. The series is classed as in vitro ADME, rabbit. The settings on record: for Substrate of the corneal amino acid transporter B^0,+: concluded from rabbit corneal permeability with and without inhibitors.

Series [8] can be described thus: Solution. Type of series: physicochemical.
For series [9], the system named is B^o,+. The settings on record: a substrate of B^o,+; cited from earlier work.
The test system of series [10] is amino acid transporter B^0,+. The following applies: xenopus laevis oocytes; cited from earlier work.
The conditions of series [11]: cited from earlier work.

Where “and” joins values, the source holds several entries; their conditions need not be identical. Equal entries are not always repeated. Entries after “also recorded” stand apart in the source; their conditions may differ.

As for `Cl.Nc1nc2c(ncn2COCCOC(=O)[C@H](N)CC(=O)O)c(=O)[nH]1` [D-Asp-ACV, (R)-3-amino-4-(2-((2-amino-6-oxo-1H-purin-9(6H)-yl)methoxy)ethoxy)-4-oxobutanoic acid-HCl], the “Solubility, fold higher than that of ACV” value in [1] (relative to ACV) was “about 2 fold”. In series [1], the solubility at 24 h was 3850 µg/mL and 10200 µM. Also, the half-life at 10 μg/mL came to 2.32 ± 0.168 h in series [2], 2.34 ± 0.252 h in series [4], 3.73 ± 0.21 h in series [5] and 20 ± 1.47 h in [6]. Besides, in [3] (DPBS), the half-life was 5.6 ± 0.2 h. The “Apparent first order rate constant (k*)” value in series [4] is 5 ± 0.5 ×10^3, min^−1. The “Substrate of the corneal amino acid transporter B^0,+” value in series [7] is listed as “not a substrate”.
On to `Cl.Nc1nc2c(ncn2COCCOC(=O)[C@@H](N)CC(=O)O)c(=O)[nH]1` [L-Asp-ACV, (S)-3-amino-4-(2-((2-amino-6-oxo-1H-purin-9(6H)-yl)methoxy)ethoxy)-4-oxobutanoic acid-HCl], for which, in series [1], the solubility at 24 h was 3840 µg/mL and 10200 µM. The half-life at 10 μg/mL in [2] stood at 2.23 ± 0.085 h; in series [4], 2.76 ± 0.065 h; in series [5], 4.83 ± 0.203 h; in series [6], 0.86 ± 0.0267 h. Besides, the half-life in series [3] (buffer) is 5.1 ± 0.1 h. Besides, the “Apparent first order rate constant (k*)” value in series [4] is listed as 4.2 ± 0.1 ×10^3, min^−1. In addition, the half-life at 50 μg/mL in series [8] (borate buffer, pH 9) is 5.6 ± 0.2 h; in series [8] (hydrochloride buffer, pH 1.2), 627 ± 31 h; in series [8] (phosphate buffer, pH 7) it was 32 ± 0.4 h; in series [8] (phthalate buffer, pH 3) it was 371 ± 16 h; in [8] (phthalate buffer, pH 5), 262 ± 4 h. For the same molecule, the “Effect of glutamic acid on transcorneal transport” value in [7] (L-Glutamic acid 1 mM, pH 5) is “not inhibited; also recorded: failed to inhibit”. Further, the “Substrate of the corneal amino acid transporter B^0,+” value in [7] is recorded as “is a substrate”. Moreover, the “Transcorneal permeability in the presence of BCH” value in series [7] (male, New Zealand albino, rabbit, 3 h) is on record as 2.66±0.21 × 10^−6 cm.s^−1.
As to `Nc1nc2c(ncn2COCCOC(=O)C(N)Cc2ccccc2)c(=O)[nH]1` (stereo not shown) [phenylalanine-ACV], in series [9], the “Transport of [^3H]-L-Arginine in the presence of prodrug” value was “decreased transport”.
As to `Nc1nc2c(ncn2COCCOC(=O)C[C@H](N)C(=O)O)c(=O)[nH]1` [acyclovir-L-aspartate β-ester], the “Transport by the amino acid transporter B^0,+” value in [10] was “is transported”.
On to `Nc1nc2c(ncn2COCCO)c(=O)[nH]1` [ACV, acyclovir, reference compound], for which the solubility at 24 h in series [1] was 1200 µg/mL and 5300 µM. In addition, the “saturation solubility in water” value in series [11] was 1200 µg/mL.

The term solubility denotes the concentration that dissolves in the medium under given conditions. A higher solubility goes with a readily soluble substance. For orientation: half-life means the time in which the quantity being followed falls by half. The low end stands for rapid decline, the high end for slow decline.
